Results: ChEMBL document CHEMBL5058577, “EUbOPEN Chemogenomics Library 2 (Multiplex)” (2022)

System: HEK-293T
Experiment: Multiplex assay against HEK293T
Format: toxicity, cell-based
Details: human
In short: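 Compound was added to live cells that had been stained at seeding with Hoechst33342, BioTracker Green Microtubule Cytoskeleton Dye, MitoTracker Red and Annexin V Alexa Fluor 680, and imaging followed on a CQ1 microscope at 37°C and 5% CO2. CellPathfinder machine-learning gating divided cells into Hoechst high-intensity objects or normal cells, normal cells into healthy, pyknosed or fragmented nuclei, and pyknosed cells into mitotic or apoptotic. Tubulin, mitochondrial-mass and membrane-permeability phenotypes are per cents of healthy-nucleus cells.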

[1] = 12 h, 1 µM, compound concentration 1 uM, replicate 1
[2] = 12 h, 1 µM, compound concentration 1 uM, replicate 2
[3] = 12 h, 10 µM, compound concentration 10 uM, replicate 1
[4] = 12 h, 10 µM, compound concentration 10 uM, replicate 2
[5] = 24 h, 1 µM, compound concentration 1 uM, replicate 1
[6] = 24 h, 1 µM, compound concentration 1 uM, replicate 2
[7] = 24 h, 10 µM, compound concentration 10 uM, replicate 1
[8] = 24 h, 10 µM, compound concentration 10 uM, replicate 2
[9] = 48 h, 1 µM, compound concentration 1 uM, replicate 1
[10] = 48 h, 1 µM, compound concentration 1 uM, replicate 2
[11] = 48 h, 10 µM, compound concentration 10 uM, replicate 1
[12] = 48 h, 10 µM, compound concentration 10 uM, replicate 2

What does the source list for `CSc1nc(NC2CCCC2)c([N+](=O)[O-])c(NC2CCCC2)n1` [GS-39783]?
Population Apoptotic (%) [1]: 45%; Population Fragmented Nuclei (%) [1]: 11%; Population Healthy Nuclei (%) [1]: 74%; Population Hoechst High Intensity Objects (%) [1]: 8%; Population Membrane Permeable-Phenotype (%) [1]: 0%; Population Mitochondria Different-Phenotype (%) [1]: 41%; Population Mitotic Cells (%) [1]: 54%; Population Normal (%) [1]: 91%; Population Pyknosed Nuclei (%) [1]: 14%; Population Tubulin-Different-Phenotype (%) [1]: 30%; Total Cell Count [1]: 346; Population Apoptotic (%) [2]: 40%; Population Fragmented Nuclei (%) [2]: 3%; Population Healthy Nuclei (%) [2]: 85%; Population Hoechst High Intensity Objects (%) [2]: 4%; Population Mitochondria Different-Phenotype (%) [2]: 68%; Population Mitotic Cells (%) [2]: 59%; Population Normal (%) [2]: 95%; Population Pyknosed Nuclei (%) [2]: 11%; Population Tubulin-Different-Phenotype (%) [2]: 27%; Total Cell Count [2]: 301; Population Apoptotic (%) [3]: 29%; Population Fragmented Nuclei (%) [3]: 6%; Population Healthy Nuclei (%) [3]: 81%; Population Hoechst High Intensity Objects (%) [3]: 6%; Population Membrane Permeable-Phenotype (%) [3]: 0%; Population Mitochondria Different-Phenotype (%) [3]: 50%; Population Mitotic Cells (%) [3]: 70%; Population Normal (%) [3]: 93%; Population Pyknosed Nuclei (%) [3]: 12%; Population Tubulin-Different-Phenotype (%) [3]: 40%; Total Cell Count [3]: 449; Population Apoptotic (%) [4]: 40%; Population Fragmented Nuclei (%) [4]: 5%; Population Healthy Nuclei (%) [4]: 84%; Population Hoechst High Intensity Objects (%) [4]: 5%; Population Mitochondria Different-Phenotype (%) [4]: 68%; Population Mitotic Cells (%) [4]: 60%; Population Normal (%) [4]: 94%; Population Pyknosed Nuclei (%) [4]: 10%; Population Tubulin-Different-Phenotype (%) [4]: 29%; Total Cell Count [4]: 406; Population Apoptotic (%) [5]: 30%; Population Fragmented Nuclei (%) [5]: 12%; Population Healthy Nuclei (%) [5]: 76%; Population Hoechst High Intensity Objects (%) [5]: 7%; Population Membrane Permeable-Phenotype (%) [5]: 0%; Population Mitochondria Different-Phenotype (%) [5]: 25%; Population Mitotic Cells (%) [5]: 69%; Population Normal (%) [5]: 92%; Population Pyknosed Nuclei (%) [5]: 11%; Population Tubulin-Different-Phenotype (%) [5]: 19%; Total Cell Count [5]: 492; Population Apoptotic (%) [6]: 38%; Population Fragmented Nuclei (%) [6]: 7%; Population Healthy Nuclei (%) [6]: 84%; Population Hoechst High Intensity Objects (%) [6]: 8%; Population Mitochondria Different-Phenotype (%) [6]: 51%; Population Mitotic Cells (%) [6]: 61%; Population Normal (%) [6]: 91%; Population Pyknosed Nuclei (%) [6]: 7%; Total Cell Count [6]: 360; Population Apoptotic (%) [7]: 27%; Population Fragmented Nuclei (%) [7]: 11%; Population Healthy Nuclei (%) [7]: 78%; Population Hoechst High Intensity Objects (%) [7]: 5%; Population Membrane Permeable-Phenotype (%) [7]: 1%; Population Mitochondria Different-Phenotype (%) [7]: 30%; Population Mitotic Cells (%) [7]: 72%; Population Normal (%) [7]: 94%; Population Pyknosed Nuclei (%) [7]: 10%; Population Tubulin-Different-Phenotype (%) [7]: 30%; Total Cell Count [7]: 553; Population Apoptotic (%) [8]: 37%; Population Fragmented Nuclei (%) [8]: 8%; Population Healthy Nuclei (%) [8]: 83%; Population Hoechst High Intensity Objects (%) [8]: 6%; Population Membrane Permeable-Phenotype (%) [8]: 0%; Population Mitochondria Different-Phenotype (%) [8]: 52%; Population Mitotic Cells (%) [8]: 62%; Population Normal (%) [8]: 93%; Population Pyknosed Nuclei (%) [8]: 7%; Population Tubulin-Different-Phenotype (%) [8]: 28%; Total Cell Count [8]: 474; Population Apoptotic (%) [9]: 35%; Population Fragmented Nuclei (%) [9]: 15%; Population Healthy Nuclei (%) [9]: 74%; Population Hoechst High Intensity Objects (%) [9]: 3%; Population Membrane Permeable-Phenotype (%) [9]: 1%; Population Mitochondria Different-Phenotype (%) [9]: 22%; Population Mitotic Cells (%) [9]: 64%; Population Normal (%) [9]: 96%; Population Pyknosed Nuclei (%) [9]: 9%; Population Tubulin-Different-Phenotype (%) [9]: 22%; Total Cell Count [9]: 775; Population Apoptotic (%) [10]: 30%; Population Fragmented Nuclei (%) [10]: 13%; Population Healthy Nuclei (%) [10]: 77%; Population Hoechst High Intensity Objects (%) [10]: 6%; Population Membrane Permeable-Phenotype (%) [10]: 0%; Population Mitochondria Different-Phenotype (%) [10]: 32%; Population Mitotic Cells (%) [10]: 69%; Population Normal (%) [10]: 93%; Population Pyknosed Nuclei (%) [10]: 8%; Population Tubulin-Different-Phenotype (%) [10]: 24%; Total Cell Count [10]: 505; Population Apoptotic (%) [11]: 17%; Population Fragmented Nuclei (%) [11]: 14%; Population Healthy Nuclei (%) [11]: 78%; Population Hoechst High Intensity Objects (%) [11]: 3%; Population Membrane Permeable-Phenotype (%) [11]: 1%; Population Mitochondria Different-Phenotype (%) [11]: 27%; Population Mitotic Cells (%) [11]: 82%; Population Normal (%) [11]: 96%; Population Pyknosed Nuclei (%) [11]: 7%; Population Tubulin-Different-Phenotype (%) [11]: 21%; Total Cell Count [11]: 856; Population Apoptotic (%) [12]: 30%; Population Fragmented Nuclei (%) [12]: 13%; Population Healthy Nuclei (%) [12]: 77%; Population Hoechst High Intensity Objects (%) [12]: 5%; Population Membrane Permeable-Phenotype (%) [12]: 0%; Population Mitochondria Different-Phenotype (%) [12]: 35%; Population Mitotic Cells (%) [12]: 69%; Population Normal (%) [12]: 94%; Population Pyknosed Nuclei (%) [12]: 8%; Total Cell Count [12]: 647

What does the source list for `Cl.Cl.OCCOCCN1CCN(C(c2ccccc2)c2ccc(Cl)cc2)CC1` (stereo not given) [HYDROXYZINE HYDROCHLORIDE]?
Population Apoptotic (%) [1]: 34%; Population Fragmented Nuclei (%) [1]: 7%; Population Healthy Nuclei (%) [1]: 79%; Population Hoechst High Intensity Objects (%) [1]: 6%; Population Membrane Permeable-Phenotype (%) [1]: 0%; Population Mitochondria Different-Phenotype (%) [1]: 48%; Population Mitotic Cells (%) [1]: 66%; Population Normal (%) [1]: 93%; Population Pyknosed Nuclei (%) [1]: 13%; Population Tubulin-Different-Phenotype (%) [1]: 24%; Total Cell Count [1]: 394; Population Apoptotic (%) [2]: 70%; Population Fragmented Nuclei (%) [2]: 5%; Population Healthy Nuclei (%) [2]: 84%; Population Hoechst High Intensity Objects (%) [2]: 9%; Population Mitochondria Different-Phenotype (%) [2]: 58%; Population Mitotic Cells (%) [2]: 29%; Population Normal (%) [2]: 90%; Population Pyknosed Nuclei (%) [2]: 9%; Population Tubulin-Different-Phenotype (%) [2]: 28%; Total Cell Count [2]: 362; Population Apoptotic (%) [3]: 49%; Population Fragmented Nuclei (%) [3]: 8%; Population Healthy Nuclei (%) [3]: 71%; Population Hoechst High Intensity Objects (%) [3]: 11%; Population Membrane Permeable-Phenotype (%) [3]: 0%; Population Mitochondria Different-Phenotype (%) [3]: 71%; Population Mitotic Cells (%) [3]: 50%; Population Normal (%) [3]: 88%; Population Pyknosed Nuclei (%) [3]: 19%; Population Tubulin-Different-Phenotype (%) [3]: 65%; Total Cell Count [3]: 354; Population Apoptotic (%) [4]: 68%; Population Fragmented Nuclei (%) [4]: 6%; Population Healthy Nuclei (%) [4]: 73%; Population Hoechst High Intensity Objects (%) [4]: 19%; Population Membrane Permeable-Phenotype (%) [4]: 1%; Population Mitochondria Different-Phenotype (%) [4]: 83%; Population Mitotic Cells (%) [4]: 31%; Population Normal (%) [4]: 80%; Population Pyknosed Nuclei (%) [4]: 20%; Population Tubulin-Different-Phenotype (%) [4]: 59%; Total Cell Count [4]: 327; Population Apoptotic (%) [5]: 22%; Population Fragmented Nuclei (%) [5]: 10%; Population Healthy Nuclei (%) [5]: 78%; Population Hoechst High Intensity Objects (%) [5]: 2%; Population Membrane Permeable-Phenotype (%) [5]: 0%; Population Mitochondria Different-Phenotype (%) [5]: 34%; Population Mitotic Cells (%) [5]: 77%; Population Normal (%) [5]: 97%; Population Pyknosed Nuclei (%) [5]: 11%; Population Tubulin-Different-Phenotype (%) [5]: 22%; Total Cell Count [5]: 566; Population Apoptotic (%) [6]: 43%; Population Fragmented Nuclei (%) [6]: 11%; Population Hoechst High Intensity Objects (%) [6]: 13%; Population Mitochondria Different-Phenotype (%) [6]: 41%; Population Mitotic Cells (%) [6]: 56%; Population Normal (%) [6]: 86%; Population Pyknosed Nuclei (%) [6]: 9%; Population Tubulin-Different-Phenotype (%) [6]: 17%; Total Cell Count [6]: 481; Population Apoptotic (%) [7]: 29%; Population Fragmented Nuclei (%) [7]: 10%; Population Healthy Nuclei (%) [7]: 74%; Population Hoechst High Intensity Objects (%) [7]: 8%; Population Membrane Permeable-Phenotype (%) [7]: 0%; Population Mitochondria Different-Phenotype (%) [7]: 55%; Population Mitotic Cells (%) [7]: 70%; Population Normal (%) [7]: 91%; Population Pyknosed Nuclei (%) [7]: 15%; Population Tubulin-Different-Phenotype (%) [7]: 49%; Total Cell Count [7]: 472; Population Apoptotic (%) [8]: 59%; Population Fragmented Nuclei (%) [8]: 8%; Population Healthy Nuclei (%) [8]: 71%; Population Hoechst High Intensity Objects (%) [8]: 22%; Population Mitochondria Different-Phenotype (%) [8]: 72%; Population Mitotic Cells (%) [8]: 40%; Population Normal (%) [8]: 77%; Population Pyknosed Nuclei (%) [8]: 19%; Population Tubulin-Different-Phenotype (%) [8]: 43%; Total Cell Count [8]: 383; Population Apoptotic (%) [9]: 23%; Population Fragmented Nuclei (%) [9]: 14%; Population Healthy Nuclei (%) [9]: 79%; Population Hoechst High Intensity Objects (%) [9]: 1%; Population Membrane Permeable-Phenotype (%) [9]: 1%; Population Mitochondria Different-Phenotype (%) [9]: 19%; Population Mitotic Cells (%) [9]: 76%; Population Normal (%) [9]: 98%; Population Pyknosed Nuclei (%) [9]: 5%; Population Tubulin-Different-Phenotype (%) [9]: 14%; Total Cell Count [9]: 932; Population Apoptotic (%) [10]: 46%; Population Hoechst High Intensity Objects (%) [10]: 3%; Population Membrane Permeable-Phenotype (%) [10]: 0%; Population Mitotic Cells (%) [10]: 53%; Population Normal (%) [10]: 96%; Population Pyknosed Nuclei (%) [10]: 6%; Population Tubulin-Different-Phenotype (%) [10]: 12%; Total Cell Count [10]: 676; Population Apoptotic (%) [11]: 38%; Population Fragmented Nuclei (%) [11]: 14%; Population Healthy Nuclei (%) [11]: 76%; Population Hoechst High Intensity Objects (%) [11]: 6%; Population Membrane Permeable-Phenotype (%) [11]: 0%; Population Mitochondria Different-Phenotype (%) [11]: 45%; Population Mitotic Cells (%) [11]: 61%; Population Normal (%) [11]: 93%; Population Pyknosed Nuclei (%) [11]: 9%; Population Tubulin-Different-Phenotype (%) [11]: 35%; Total Cell Count [11]: 627; Population Apoptotic (%) [12]: 60%; Population Fragmented Nuclei (%) [12]: 15%; Population Healthy Nuclei (%) [12]: 72%; Population Hoechst High Intensity Objects (%) [12]: 16%; Population Mitochondria Different-Phenotype (%) [12]: 53%; Population Mitotic Cells (%) [12]: 40%; Population Normal (%) [12]: 83%; Population Pyknosed Nuclei (%) [12]: 12%; Total Cell Count [12]: 539
